# Test results taken from ChEMBL document CHEMBL1770119, “Synthesis and SAR of 4-(pyrazol-3-yl)-pyridines as novel c-jun N-terminal kinase inhibitors” (Bioorg Med Chem Lett, 2011).
# Tests used:
# Type in all cases: ADME, organism-based
# Rattus norvegicus = assay: Oral bioavailability in Sprague-Dawley rat at 2 mg/kg; settings: in vivo
# How it was run: (§1)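 Sprague-Dawley rats (n = 3) given 1 mg/kg IV and 2 mg/kg oral gavage. Blood taken into EDTA tubes at 5, 15, 30 min and 1, 2, 4, 6, 8 h; plasma obtained by centrifugation. Plasma proteins precipitated with acetonitrile; drug measured by LC-MS/MS. Parameters derived by noncompartmental analysis.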
# [1] = AUC in Sprague-Dawley rat at 2 mg/kg, po; set-up: dose 2 mg/kg, route oral; settings: plasma; how it was run: as §1
# [2] = Drug level in plasma of C57Bl6 mouse at 10 mg/kg, ip after 2 hrs; set-up: dose 10 mg/kg, route intraperitoneal; settings: read-out: Drug uptake
# How it was run: (§2)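 C57Bl6 mice (n = 3) dosed 10 mg/kg intraperitoneally; blood and brain collected 2 h later. Plasma and brain mixed with acetonitrile (1:5 v:v or w:v); brain broken up by probe sonication. Drug measured by LC-MS/MS against standards in plasma or in blank brain matrix.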
# [3] = Drug level in brain of C57Bl6 mouse at 10 mg/kg, ip after 2 hrs; set-up: dose 10 mg/kg, route intraperitoneal; settings: read-out: Drug uptake; how it was run: as §2
Compound,F (Rattus norvegicus),AUC [1],concentration at 2 h [2],concentration at 2 h [3]
Cn1ccc(-c2cc(Nc3ccc(-n4cnc(N5CCOCC5)n4)cc3)ncc2Cl)n1,75%,45 µM·h,6.6 µM,3.5 µM
Cn1ccc(-c2cc(Nc3ccc(-n4cnc(-c5ccccn5)n4)cc3)ncc2F)n1,73%,14.9 µM·h,3.3 µM,0.74 µM
Cc1ccc(-c2ncn(-c3ccc(Nc4cc(-c5ccn(C)n5)c(F)cn4)cc3)n2)cn1,69%,10 µM·h,9 µM,10.3 µM
Cc1nc(C)n(-c2ccc(Nc3cc(-c4nn(C)cc4-c4ccc(F)cc4)ccn3)cc2)n1,51%,6 µM·h,9 µM,1.4 µM
Cc1nc(C)n(-c2ccc(Nc3cc(-c4ccn(C)n4)c(Cl)cn3)cc2)n1,73%,7.1 µM·h,10.4 µM,5.3 µM
